# Source: ChEMBL document CHEMBL1143684, “Exploring the structure-activity relationship of the ethylamine portion of 3-iodothyronamine for rat and mouse trace amine-associated receptor 1” (J Med Chem, 2007)
# Experiments:
# Assay type in all cases: functional, cell-based
# [1] = biological target: Trace amine-associated receptor 1 (Rattus norvegicus, UniProt Q923Y9); test: Activity at rat TAAR1 expressed in HEK293 cells assessed as cAMP production
# Method in brief: (§1)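 HEK293 cells stably expressing rat or mouse TAAR1, kept in fresh medium ≥2 h, harvested in KRH, preincubated 20-30 min with 200 µM IBMX. Cells boiled 20 min in acetate buffer. cAMP in cleared lysate read by EFC luminescence kit (18 h dark). Responses given as % of T1AM. EC50 from concentration-response fit, mean ± SEM of N independent triplicate runs.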
# [2] = biological target: Trace amine-associated receptor 1 (Mus musculus) (UniProt Q923Y8); test: Efficacy at mouse TAAR1 expressed in HEK293 cells assessed as stimulation of cAMP production at 10 uM relative to 3-iodothyronamine
# Trace amine-associated receptor 1 (Mus musculus), sequence (Q923Y8 whole entry, the tested form may be a part): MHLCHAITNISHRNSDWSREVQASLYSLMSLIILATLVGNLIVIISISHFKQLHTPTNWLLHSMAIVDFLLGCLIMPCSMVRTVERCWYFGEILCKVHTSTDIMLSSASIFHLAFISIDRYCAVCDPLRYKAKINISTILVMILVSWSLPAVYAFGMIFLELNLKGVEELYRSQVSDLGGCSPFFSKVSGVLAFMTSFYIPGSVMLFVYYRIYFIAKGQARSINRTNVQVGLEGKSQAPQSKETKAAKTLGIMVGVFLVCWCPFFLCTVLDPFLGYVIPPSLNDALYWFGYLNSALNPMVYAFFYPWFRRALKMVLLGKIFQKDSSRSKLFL
# [3] = biological target: Trace amine-associated receptor 1 (Mus musculus, UniProt Q923Y8); test: Activity at mouse TAAR1 expressed in HEK293 cells assessed as cAMP production; method in brief: as §1
# Trace amine-associated receptor 1 (Mus musculus, UniProt Q923Y8), sequence (Q923Y8 whole entry): as the sequence (Q923Y8 whole entry, the tested form may be a part) above
# [4] = biological target: Trace amine-associated receptor 1 (Rattus norvegicus) (UniProt Q923Y9); test: Efficacy at rat TAAR1 expressed in HEK293 cells assessed as stimulation of cAMP production at 10 uM relative to 3-iodothyronamine
# Trace amine-associated receptor 1 (Rattus norvegicus), sequence (Q923Y9 whole entry): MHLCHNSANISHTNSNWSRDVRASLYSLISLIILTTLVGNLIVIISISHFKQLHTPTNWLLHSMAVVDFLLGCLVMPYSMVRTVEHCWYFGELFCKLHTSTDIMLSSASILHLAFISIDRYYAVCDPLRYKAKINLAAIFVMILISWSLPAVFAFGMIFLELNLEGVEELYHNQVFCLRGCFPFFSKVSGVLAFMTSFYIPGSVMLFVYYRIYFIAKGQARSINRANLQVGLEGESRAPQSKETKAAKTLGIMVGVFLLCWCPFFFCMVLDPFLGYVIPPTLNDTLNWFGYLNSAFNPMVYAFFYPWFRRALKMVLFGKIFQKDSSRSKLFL
# [5] = biological target: Trace amine-associated receptor 1 (Mus musculus) (UniProt Q923Y8); test: Antagonist activity at mouse TAAR1 expressed in HEK293 cells at 10 uM assessed as inhibition of 3-iodothyronamine-induced cAMP production; parameters: scale not given: the % may be the effect or the level left
# Method in brief: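 Cells harvested in Krebs-Ringer-HEPES, preincubated 20-30 min with 200 µM IBMX, then exposed 1 h at 37 °C in KRH with 133 µM IBMX plus test compound at 10 µM (DMSO vehicle; forskolin 10 µM control). Cells lysed by boiling; cAMP measured by enzyme-fragment-complementation luminescence.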
# Trace amine-associated receptor 1 (Rattus norvegicus, UniProt Q923Y9), sequence (Q923Y9 whole entry): as above
Structure (SMILES),EC50 [1] [nM],Emax [2] [%],EC50 [3] [nM],Emax [4] [%],Activity [5] [%]
COc1ccc(C(CN)c2ccccc2)c2ccccc12 (configuration not stated),270,14,> 1000,71,
CN(C)CCCNC(=O)c1ccc(Oc2ccccc2)cc1,> 1000,0,> 1000,2,
NCC(c1ccccc1)c1ccc(O)c2ccccc12 (configuration not stated),716,14,> 1000,89,
NCCc1ccc(Oc2ccc(O)cc2)c(I)c1,33,100,314,100,30
CC(C)(CN)c1ccc(Oc2ccccc2)cc1,> 1000,18,> 1000,13,
NCC(c1ccccc1)c1ccc(Oc2ccccc2)cc1 (configuration not stated),28,35,> 1000,103,
NCC(Cc1ccccc1)c1ccc(Oc2ccccc2)cc1 (configuration not stated),140,31,> 1000,92,
NCC(C#Cc1ccccc1)c1ccc(Oc2ccccc2)cc1 (configuration not stated),62,2,> 1000,119,
C#CC(CN)c1ccc(Oc2ccccc2)cc1 (configuration not stated),41,79,929,105,
CC(CN)c1ccc(Oc2ccccc2)cc1 (configuration not stated),250,72,> 1000,94,
NCC(c1ccccc1)c1cccc(Oc2ccccc2)c1 (configuration not stated),19,15,> 1000,131,
NCCc1ccc(Oc2ccccc2)cc1,63,85,420,93,
NCCc1ccc(Oc2ccccc2)c2ccccc12,26,104,101,113,
NCC(c1ccccc1)c1ccc(Oc2ccccc2)c2ccccc12 (configuration not stated),52,0,> 1000,100,
